Tests used:
Assay type in all cases: functional
[1] = tested on: HL-60(TB); experiment: Cytotoxicity against human HL-60(TB) cells after 48 hrs by SRB assay; settings: HL-60, 48 h
Summary of the method: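 Human tumour line grown in RPMI 1640 with 5% FBS and 2 mM L-glutamine. Cells were plated and held 24 h at 37 °C/5% CO2 before dosing, and time-zero plates were TCA-fixed. Five 10-fold concentrations (0.01–100 µM) were added from DMSO stock and incubated 48 h. Cells were TCA-fixed, stained with 0.4% SRB and read at 515 nm. Values were calculated from growth curves relative to time-zero and control.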

[2] = tested on: MOLT-4; experiment: Cytotoxicity against human MOLT4 cells after 48 hrs by SRB assay; settings: MOLT-4, 48 h
Summary of the method: (§1)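 Five-dose NCI-60 panel screen: cells grown in RPMI 1640 with 5% FBS and 2 mM L-glutamine, preincubated 24 h at 37 °C, 5% CO2. Five 10-fold dilutions, 0.01–100 µM, applied for 48 h. Fixed with cold TCA (10% final), stained with 0.4% SRB, absorbance read at 515 nm. GI50, TGI and LC50 were taken from log concentration versus % growth curves using time-zero plates.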

[3] = tested on: RPMI-8226; experiment: Cytotoxicity against human RPMI8226 cells after 48 hrs by SRB assay; settings: RPMI-8226, 48 h; summary of the method: as §1
[4] = tested on: A549; experiment: Cytotoxicity against human A549 cells after 48 hrs by SRB assay; settings: A549, 48 h; summary of the method: as §1
[5] = tested on: EKVX; experiment: Cytotoxicity against human EKVX cells after 48 hrs by SRB assay; summary of the method: as §1
[6] = tested on: COLO 205; experiment: Cytotoxicity against human COLO205 cells after 48 hrs by SRB assay; settings: COLO 205, 48 h; summary of the method: as §1
[7] = tested on: HCT-15; experiment: Cytotoxicity against human HCT15 cells after 48 hrs by SRB assay; settings: HCT-15, 48 h; summary of the method: as §1
[8] = tested on: HT-29; experiment: Cytotoxicity against human HT-29 cells after 48 hrs by SRB assay; settings: HT-29, 48 h; summary of the method: as §1
[9] = tested on: Malme-3M; experiment: Cytotoxicity against human MALME-3M cells after 48 hrs by SRB assay; summary of the method: as §1
[10] = tested on: SK-MEL-5; experiment: Cytotoxicity against human SK-MEL-5 cells after 48 hrs by SRB assay; settings: SK-MEL-5, 48 h; summary of the method: as §1
[11] = tested on: UACC-257; experiment: Cytotoxicity against human UACC257 cells after 48 hrs by SRB assay; settings: UACC-257, 48 h
Summary of the method: (§2)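 Cells were grown in RPMI 1640 with 5% FBS and 2 mM L-glutamine, then held 24 h at 37 °C and 5% CO2 before dosing. TCA-fixed time-zero plates were kept. Compound was dissolved in DMSO and given at five 10-fold dilutions for 48 h. Cells were fixed with cold TCA (10% final), stained with 0.4% SRB and read at 515 nm. GI50, TGI and LC50 came from Ti/Tz/control growth formulas.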

[12] = tested on: IGROV-1; experiment: Cytotoxicity against human IGROV1 cells after 48 hrs by SRB assay; settings: IGROV-1, 48 h; summary of the method: as §1
[13] = tested on: OVCAR-3; experiment: Cytotoxicity against human OVCAR3 cells after 48 hrs by SRB assay; settings: OVCAR-3, 48 h; summary of the method: as §1
[14] = tested on: OVCAR-8; experiment: Cytotoxicity against human OVCAR8 cells after 48 hrs by SRB assay; settings: OVCAR-8, 48 h; summary of the method: as §1
[15] = tested on: RXF 393; experiment: Cytotoxicity against human RXF393 cells after 48 hrs by SRB assay; settings: RXF 393, 48 h; summary of the method: as §1
[16] = tested on: TK-10; experiment: Cytotoxicity against human TK10 cells after 48 hrs by SRB assay; settings: TK-10, 48 h; summary of the method: as §2
[17] = tested on: UO-31; experiment: Cytotoxicity against human UO31 cells after 48 hrs by SRB assay; settings: UO-31, 48 h; summary of the method: as §2
[18] = tested on: T47D; experiment: Cytotoxicity against human T47D cells after 48 hrs by SRB assay; summary of the method: as §2
[19] = read-out: LC50 (the source's name)
[20] = read-out: pLC50 (the source's name) (converted)

In the case of `Nc1cc(Br)c(-c2nnc(CCC(=O)c3nc4ccccc4[nH]3)o2)c(Br)c1`, the GI50 [1] is reported as 3.47 µM, the CC50 [1, 19] is reported as > 100 µM and the TGI ([1]; read-out: TGI) is reported as > 100 µM. The CC50 [1, 20] was > 100 µM, the TGI ([1]; read-out: pTGI) was > 100 µM and the GI50 [2] was 4.9 µM. The CC50 [2, 19] was > 100 µM, the TGI ([2]; read-out: TGI) was > 100 µM and the CC50 [2, 20] was > 100 µM. The TGI ([2]; read-out: pTGI) was > 100 µM, the GI50 [3] was 4.17 µM and the CC50 [3, 19] was > 100 µM. For the same molecule, the TGI ([3]; read-out: TGI) was > 100 µM, the CC50 [3, 20] was > 100 µM and the TGI ([3]; read-out: pTGI) was > 100 µM. The GI50 [4] was 27.5 µM, the CC50 [4, 19] was > 100 µM and the TGI ([4]; read-out: TGI) was > 100 µM. For the same molecule, the CC50 [4, 20] was > 100 µM, the TGI ([4]; read-out: pTGI) was > 100 µM and the GI50 [5] was 22.9 µM. For the same molecule, the CC50 [5, 19] was > 100 µM, the TGI ([5]; read-out: TGI) was > 100 µM and the CC50 [5, 20] was > 100 µM. The TGI ([5]; read-out: pTGI) was > 100 µM, the GI50 [6] was 11.7 µM and the CC50 [6, 19] was 80.1 µM. It also gave a TGI ([6]; read-out: TGI) of 30.8 µM, a CC50 [6, 20] of 79.4 µM and a TGI ([6]; read-out: pTGI (converted)) of 30.9 µM. The GI50 [7] was > 100 µM, the CC50 [7, 19] was > 100 µM and the TGI ([7]; read-out: TGI) was > 100 µM. For the same molecule, the CC50 [7, 20] was > 100 µM, the TGI ([7]; read-out: pTGI) was > 100 µM and the GI50 [8] was 19.1 µM. The CC50 [8, 19] was > 100 µM, the TGI ([8]; read-out: TGI) was 83.5 µM and the CC50 [8, 20] was > 100 µM. For the same molecule, the TGI ([8]; read-out: pTGI (converted)) was 83.2 µM, the GI50 [9] was 2.04 µM and the CC50 [9, 19] was > 100 µM. The TGI ([9]; read-out: TGI) was 17.2 µM, the CC50 [9, 20] was > 100 µM and the TGI ([9]; read-out: pTGI (converted)) was 17.4 µM. The GI50 [10] was 14.1 µM, the CC50 [10, 19] was > 100 µM and the TGI ([10]; read-out: TGI) was > 100 µM. The CC50 [10, 20] was > 100 µM, the TGI ([10]; read-out: pTGI) was > 100 µM and the GI50 [11] was 7.59 µM. The CC50 [11, 19] was > 100 µM, the TGI ([11]; read-out: TGI) was > 100 µM and the CC50 [11, 20] was > 100 µM. For the same molecule, the TGI ([11]; read-out: pTGI) was > 100 µM, the GI50 [12] was 5.89 µM and the LC50 ([12]; read-out: LC50) was > 100 µM. For the same molecule, the TGI ([12]; read-out: TGI) was 62.7 µM, the LC50 ([12]; read-out: pLC50 (converted)) was > 100 µM and the TGI ([12]; read-out: pTGI (converted)) was 63.1 µM. The GI50 [13] was 2.63 µM, the LC50 ([13]; read-out: LC50) was > 100 µM and the TGI ([13]; read-out: TGI) was 6.98 µM. For the same molecule, the LC50 ([13]; read-out: pLC50 (converted)) was > 100 µM, the TGI ([13]; read-out: pTGI (converted)) was 6.92 µM and the GI50 [14] was 21.4 µM. For the same molecule, the CC50 [14, 19] was > 100 µM, the TGI ([14]; read-out: TGI) was > 100 µM and the CC50 [14, 20] was > 100 µM. The TGI ([14]; read-out: pTGI) was > 100 µM, the GI50 [15] was 12.9 µM and the CC50 [15, 19] was > 100 µM. The TGI ([15]; read-out: TGI) was 58.6 µM, the CC50 [15, 20] was > 100 µM and the TGI ([15]; read-out: pTGI (converted)) was 58.9 µM. The GI50 [16] was 36.3 µM, the LC50 ([16]; read-out: LC50) was > 100 µM and the TGI ([16]; read-out: TGI) was > 100 µM. The LC50 ([16]; read-out: pLC50 (converted)) was > 100 µM, the TGI ([16]; read-out: pTGI) was > 100 µM and the GI50 [17] was 4.07 µM. The CC50 [17, 19] was > 100 µM, the TGI ([17]; read-out: TGI) was > 100 µM and the CC50 [17, 20] was > 100 µM. For the same molecule, the TGI ([17]; read-out: pTGI) was > 100 µM, the GI50 [18] was 23.4 µM and the LC50 ([18]; read-out: LC50) was > 100 µM. The TGI ([18]; read-out: TGI) was > 100 µM, the LC50 ([18]; read-out: pLC50 (converted)) was > 100 µM and the TGI ([18]; read-out: pTGI) was > 100 µM.

— ChEMBL document CHEMBL2157987, “Benzimidazole bearing oxadiazole and triazolo-thiadiazoles nucleus: design and synthesis as anticancer agents” (2012)
